# Bioassay records (PubChem BioAssay)
# PMI activator – phosphomannose isomerase (human) activation | activation factor at 20 µM | AID 1214 | 0.005% of 190,000 active | purified human PMI, coupled resazurin fluorescence, 20 min; stronger effect = higher value; 1 = vehicle control, 0 substrate-free wells;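 active = activation factor of 2 or more at 20 µM, relative to plate controls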
# Target sequence (P34949 whole entry, looked up): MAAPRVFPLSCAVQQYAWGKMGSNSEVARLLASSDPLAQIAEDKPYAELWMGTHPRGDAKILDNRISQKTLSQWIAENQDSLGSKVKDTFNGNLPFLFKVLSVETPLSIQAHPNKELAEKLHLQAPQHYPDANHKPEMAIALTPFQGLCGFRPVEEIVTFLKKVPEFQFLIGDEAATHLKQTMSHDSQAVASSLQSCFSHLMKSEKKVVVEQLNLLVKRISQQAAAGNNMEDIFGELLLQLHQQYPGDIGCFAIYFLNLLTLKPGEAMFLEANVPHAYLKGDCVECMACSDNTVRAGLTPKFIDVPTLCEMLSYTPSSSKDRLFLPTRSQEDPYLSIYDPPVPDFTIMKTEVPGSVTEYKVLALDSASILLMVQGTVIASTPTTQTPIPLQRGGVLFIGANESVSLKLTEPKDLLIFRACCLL
# HCT116 bCat-KO – beta-catenin-lacking colon tumor cell growth suppression; HCT116 beta-catenin knockout viability, CellTiter-Glo, 60 h; stronger effect = lower value; viability, % at 10 µM; 1.5% of 140,000 active;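 active = viability at or under a set limit, the compound median less 4 SD, cut at about 6% in these data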
# PMI act satM6P – activators of human phosphomannose isomerase at near-saturating mannose 6-phosphate; 0.34% of 190,000 active; activation factor at 20 µM; coupled PMI enzyme assay, resazurin fluorescence, 20 min; stronger effect = higher value; 1 = untreated enzyme, 0 = substrate-free blank; P34949;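 active = activation factor of 2 or more at 20 µM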
#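 Material: human phosphomannose isomerase with PGI, G6PDH, diaphorase coupling enzymes. Quantity: 15 ng/mL PMI. Medium: HEPES pH 7.4 buffer with MgCl2 and Tween-20. Reagent: Near-saturating mannose-6-phosphate, 1.0 mM. Compound: 20 µM single dose. Times: enzyme reaction with compound 20 min at room temperature. Detection: resorufin fluorescence at Ex 544/Em 590 nm.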
# Lmaj promast – Leishmania major promastigote growth inhibition; Leishmania major promastigotes, resazurin fluorescence viability; inhibition, % at 10 µM; AID 1063; 9% of 200,000 active; in the data active = inhibition above about 50%;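 note: promastigotes grown with compound for 44 hours at 28 °C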
# HCT116 PTEN-null – growth suppressors of cells with PTEN tumor suppressor deletion. HCT116 PTEN-null viability, CellTiter-Glo, 60 h; stronger effect = lower value. 1.2% of 140,000 active. viability, % at 10 µM;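 active = viability at or below a set limit, 4 SD under the median of all tested compounds, cut at about 3.7% in these data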;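 note: PTEN knockout HCT116 line with beta catenin targeted HCT116 as companion control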
# Numbers stand for hits; . = inactive; / = no result shown. The list is not random: actives were taken first. Their share in the collection is about 9.6%.
SMILES,PMI activator,HCT116 bCat-KO,PMI act satM6P,Lmaj promast,HCT116 PTEN-null
CC1=NN(c2ccc(C(=O)OC(C)C)cc2)C(=O)/C1=C\C=C\c1ccco1,.,.,.,76,.
O=C(O)Cc1nn(Cc2ccc(Cl)cc2)c(=O)c2ccccc12,.,/,.,.,/
O=C(COC(=O)c1cccs1)Nc1ccccc1[N+](=O)[O-],.,/,.,.,/
NC(=O)c1ccc(NC(=O)CSC2=Nc3ccccc3C3CC=NN23)cc1 (stereo not given),.,.,.,.,.
S=C(Nc1ccc(Oc2ccccc2)cc1)N(CCCN1CCOCC1)Cc1ccccn1,.,/,.,.,/
Cc1cc(C)cc(N(CC(=O)Nc2ccccc2)C2=NC3CS(=O)(=O)CC3S2)c1 (stereo not given),.,/,.,64,/
COc1cccc(/C=C2/CN(C)CC3=C2OC(N)=C(C#N)C3c2cccc(OC)c2)c1 (stereo not given),.,.,.,53,.
Cc1cc(C)c(OCCCCCNCCO)c(C)c1,.,.,.,90,.
O=C(Cc1csc(N2CCOCC2)n1)N/N=C/c1ccc(Cl)cc1Cl,.,.,.,69,.
COc1cccc(/C=C/C(=O)OCC(=O)NCc2ccco2)c1,.,.,.,.,.
CC(C(=O)N1CCC(C(N)=O)CC1)N(c1ccc(Oc2ccccc2)cc1)S(C)(=O)=O (stereo not given),.,.,.,.,.
CC(=O)c1ccc(OCC(O)CN2CCN(Cc3ccccc3)CC2)cc1 (stereo not given),.,.,.,94,.
CN1CCN(Cc2c(O)ccc3c(-c4ccccc4)cc(=O)oc23)CC1,.,.,.,80,.
S=c1[nH]nc(-c2ccc3ncccc3c2)n1-c1ccc2c(c1)OCCO2,.,/,.,91,/
CCn1cc(C(=O)NCc2ccc3c(c2)OCO3)c(=O)c2cc(F)c(N3CCN(C(=O)c4ccco4)CC3)cc21,.,.,.,.,.
O=C(O)/C(=C\c1cccs1)c1ccccc1,.,/,.,.,/
COc1ccc(-n2c(=O)c3c4c(sc3n(Cc3cccc(F)c3)c2=O)CN(C(C)=O)CC4)c(OC)c1,.,/,.,.,/
CC(C)C(=O)c1cc2c(cc1NC(=O)c1cccs1)OCCO2,.,.,.,.,.
COC(=O)c1nn(-c2ccccc2)c(Sc2ccc(Cl)cc2)c1/C=N/O,.,.,.,.,.
c1ccc(-c2csc(Nc3cccnc3)n2)nc1,.,.,.,58,.
Nc1c(S(=O)(=O)c2ccccc2)c2nc3ccccc3nc2n1/N=C/c1ccco1,.,.,.,.,.
CCOC(=O)c1cc(CC)sc1/N=C/c1c(O)ccc2ccccc12,.,.,.,64,.
COc1ccc(-n2cc(CNCCc3cscn3)c(-c3ccccc3Cl)n2)cc1,.,/,.,.,/
N#CCN1CCN(CC(=O)Nc2cccc3ccccc23)CC1,.,.,.,.,.
CCn1cc(C(=O)NCc2ccccc2)c(=O)c2cc(F)c(N3CCN(C(=O)c4ccco4)CC3)cc21,.,.,.,95,.
SMILES,PMI activator,HCT116 bCat-KO,PMI act satM6P,Lmaj promast,HCT116 PTEN-null
Cc1cc(Cl)c(S(=O)(=O)N2CCN(c3cccc(C)c3C)CC2)cc1OCC(N)=O,.,.,.,95,.
COCCCNC(=O)C1CCN(C(=O)c2cc3sccc3n2Cc2ccc(F)cc2)CC1,.,.,.,.,.
CCSc1oc(-c2cccs2)nc1S(=O)(=O)c1ccccc1,.,.,2,.,.
O=C(Cn1cnc2ccccc21)N/N=C/c1ccccn1,.,.,.,.,.
CCOc1ccccc1CN1CCN(Cc2[nH]c3ccccc3c2C)CC1CCO (stereo not given),.,/,.,.,/
O=C1/C(=C/c2cccnc2)CCC/C1=C\c1cccnc1,.,1.9,.,100.5,1.1
NC(=O)Cc1c[nH]c2cccc(O)c12,.,.,.,.,.
CC1CC(C)CN(S(=O)(=O)c2ccc(C(=O)OCC(=O)NCCN3C(=O)CSC3=O)cc2)C1 (stereo not given),.,/,.,.,/
CCOC(=O)N1CCN(CC(O)COCc2ccc(Cl)cc2)CC1 (stereo not given),.,.,.,93,.
CN1CCN(CC(O)COc2ccc(OCC(O)CN3CCN(C)CC3)cc2)CC1 (stereo not given),.,.,.,.,.
Cc1ccccc1OCc1nc(-c2ccc(NC(=O)c3cccs3)cc2)no1,.,.,.,71,.
Cc1cc(C)n(-c2nc(Nc3ccccc3C)nc(-n3nc(C)cc3C)n2)n1,.,.,.,.,.
